Data on 20 compounds can be found in ChEMBL document CHEMBL1121362, “DNA intercalating compounds as potential antitumor agents. 1. Preparation and properties of 7H-pyridocarbazoles” (1980).

Assay [1] concerns Calf thymus DNA. Kind of assay: DNA binding affinity constant in calf-thymus DNA at pH 7.4. The assay is classed as nucleic-acid assay. The settings on record: Bos taurus. The gist of the method: (§1)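 Calf thymus DNA (4 µg/mL) at 25 °C, with drug at 10^-5 M, titrated with microliter portions of ethidium bromide (100 µg/mL stock in buffer). Fluorescence excitation was 546 nm and emission 590 nm. Apparent affinity constant (Kap) was derived from Scatchard plots of the competition.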

In assay [2] the test system is L1210. Description: The compound was tested for maximum tolerated dose (MTD) against L1210 cells in […] mice. In kind it is functional, Mus musculus. In outline: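 Acute toxicity in mice by the usual procedure. MTD is the highest dose that can be given without any animal death.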
In assay [3] the test system is L1210. Description: The compound was tested for optimum dose fraction of MTD against L1210 cells in […] mice. The assay is classed as functional, Mus musculus. The gist of the method: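 L1210 leukaemia, 10^5 cells ip into DBA2 mice. Single ip dose of the acetate salt 24 h later, with 20–30 mice per group. Dose is expressed as a fraction of the MTD, where the MTD (highest dose causing no deaths) is taken as unity.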

The test system of assay [4] is Calf thymus DNA. Description: DNA binding affinity constant for calf-thymus DNA at pH 6. The assay is classed as nucleic-acid assay. Particulars: Bos taurus. The gist of the method: as §1
A short description of assay [5]: Acid dissociation constant (pKa) measured by UV spectroscopy.
In assay [6] the test system is Calf thymus DNA. Description: DNA binding affinity constant for calf-thymus DNA at pH 5. The assay is classed as nucleic-acid assay. Particulars: Bos taurus. In outline: as §1
The species entered for a further assay is Mus musculus. Kind of assay: The mean survival time of treated animals (T) was compared to that of control animals(C) calculated as % T/C = (treated survival/control) x 100. The assay is classed as functional. In outline: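 DBA2 mice, 20–30 per group, given 10^5 L1210 cells ip. 24 h later one ip injection of drug (acetate salt, water-soluble); controls get solvent alone. Deaths recorded daily and survivors past 45 days counted as cured. T/C = mean survival treated/control ×100, with significance by Student's t test.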

Broadly, the MTD is the largest dose that counted as tolerated. Usually T/C stands for the result in the treated group divided by that in the control group, in per cent.

In the assay on Calf thymus DNA [1], `C[n+]1ccc2ccc3[nH]c4ccc(O)cc4c3c2c1.[I-]` yielded a K app of 180000 M⁻¹. The compound also had an MTD with L1210 [2] of 25 mg/kg. The compound further registered an OD in the assay on L1210 [3] of 1.
`COc1ccc2[nH]c3ccc4cc[n+](C)cc4c3c2c1.[I-]`: the K app with Calf thymus DNA [1] amounted to 290000 M⁻¹. For the same compound, the MTD in the assay on L1210 [2] was 50 mg/kg. Moreover, the OD in the assay with L1210 [3] is 0.5.
For the compound `Oc1ccc2[nH]c3ccc4cccnc4c3c2c1`, the K app with Calf thymus DNA [1] came to 16000 M⁻¹; in the assay on Calf thymus DNA [4], 30000 M⁻¹; in the assay with Calf thymus DNA [6], 115000 M⁻¹. The compound further showed a pKa in assay [5] of 5.35.
In the assay with Calf thymus DNA [1], `C[n+]1cccc2c3c(ccc21)[nH]c1ccccc13.[I-]` gave a K app of 60000 M⁻¹. The compound also had an MTD with L1210 [2] of 50 mg/kg. Besides, in the assay on L1210 [3], the OD was determined as 0.5.
On to `Oc1ccc2[nH]c3ccc4cnccc4c3c2c1`, for which the K app in the assay on Calf thymus DNA [1] stood at 19000 M⁻¹; with Calf thymus DNA [4], 82000 M⁻¹; with Calf thymus DNA [6], 240000 M⁻¹. For the same compound, in assay [5], the pKa was determined as 6.75.
Regarding `COc1ccc2c(c1)c1c3cc[n+](C)cc3ccc1n2C.[I-]`, the K app in the assay with Calf thymus DNA [1] came to 310000 M⁻¹. This compound yielded a maximum tolerated dose (MTD) with L1210 [2] of 150 mg/kg. In the assay with L1210 [3], the OD stood at 0.5. Besides, in the assay listed under Mus musculus, the T/C was 115%.
`C[n+]1ccc2c(ccc3[nH]c4ccc(O)cc4c32)c1.[I-]` registered a K app in the assay with Calf thymus DNA [1] of 67000 M⁻¹. The compound further displayed a maximal tolerated dose (MTD) in the assay on L1210 [2] of 50 mg/kg. Also, in the assay with L1210 [3], the OD amounted to 0.5.
With `COc1ccc2c(c1)c1c3cnccc3ccc1n2C`, the results for the K app with Calf thymus DNA [1], with Calf thymus DNA [4] and in the assay on Calf thymus DNA [6] were 146000 M⁻¹, 250000 M⁻¹ and 530000 M⁻¹, respectively. The same compound yielded a pKa in assay [5] of 5.9.
With `COc1ccc2[nH]c3ccc4cc[n+](CCO)cc4c3c2c1.[I-]`, in the assay with Calf thymus DNA [1], the K app came to 110000 M⁻¹. Also, the MTD with L1210 [2] is 100 mg/kg. Further, the OD with L1210 [3] was found to be 0.5. The T/C in the assay listed under Mus musculus is recorded as 116%.
Take `COc1ccc2[nH]c3ccc4cnccc4c3c2c1`: the K app is 77000 M⁻¹ with Calf thymus DNA [1], 110000 M⁻¹ in the assay with Calf thymus DNA [4] and 150000 M⁻¹ in the assay with Calf thymus DNA [6]. Besides, the pKa in assay [5] is 6.4.
As for `COc1ccc2c(c1)c1c3ccncc3ccc1n2C`, the figures for the K app in the assay on Calf thymus DNA [1], with Calf thymus DNA [4] and in the assay on Calf thymus DNA [6] were 123000 M⁻¹, 467000 M⁻¹ and 1.1e+06 M⁻¹, respectively. In addition, the pKa in assay [5] stood at 6.6.
In the assay on Calf thymus DNA [1], `COc1ccc2c(c1)c1c3c[n+](CCN4CCCCC4)ccc3ccc1n2C.[Cl-]` registered a K app of 300000 M⁻¹. Besides, the MTD in the assay with L1210 [2] was 10 mg/kg. The compound also registered an OD in the assay on L1210 [3] of 0.5.
For `COc1ccc2[nH]c3ccc4c[n+](C)ccc4c3c2c1.[I-]`, in that order: 200000 M⁻¹, 50 mg/kg and 0.5.
As to `COc1ccc2[nH]c3ccc4ccncc4c3c2c1`, the K app in the assay with Calf thymus DNA [1] is 35000 M⁻¹; in the assay on Calf thymus DNA [4], 44000 M⁻¹; with Calf thymus DNA [6] it was 170000 M⁻¹. Besides, the pKa in assay [5] came out at 5.75.
With `COc1ccc2[nH]c3ccc4cccnc4c3c2c1`, the results for the K app with Calf thymus DNA [1], with Calf thymus DNA [4] and with Calf thymus DNA [6] were 18000 M⁻¹, 32000 M⁻¹ and 100000 M⁻¹, respectively. In assay [5], this compound displayed a pKa of 5.25.
In the same order, the values of `Oc1ccc2[nH]c3ccc4ccncc4c3c2c1` are 42000 M⁻¹, 115000 M⁻¹, 300000 M⁻¹ and 6.4.
For the compound `COc1ccc2[nH]c3ccc4ncccc4c3c2c1`, the K app in the assay on Calf thymus DNA [1] turned out to be 16000 M⁻¹; in the assay on Calf thymus DNA [4] it was 40000 M⁻¹; with Calf thymus DNA [6] it was 120000 M⁻¹. Besides, the pKa in assay [5] is 5.6.
In the same order, the values of `COc1ccc2c(c1)c1c3ncccc3ccc1n2C` are 23000 M⁻¹, 37000 M⁻¹, 157000 M⁻¹ and 5.35.
In the assay with Calf thymus DNA [1], `COc1ccc2[nH]c3ccc4cc[n+](CCN5CCCCC5)cc4c3c2c1.[Cl-]` came in with a K app of 120000 M⁻¹. The maximal tolerated dose (MTD) in the assay with L1210 [2] was 10 mg/kg. The same compound displayed an OD with L1210 [3] of 1.
As to `COc1ccc2c(c1)c1c3c[n+](C)ccc3ccc1n2C.[I-]`, the K app with Calf thymus DNA [1] came out at 695000 M⁻¹. The same compound gave an MTD in the assay with L1210 [2] of 25 mg/kg. Further, in the assay on L1210 [3], the OD is 0.7. The T/C in the assay filed under Mus musculus is 122%.
